Screening data from PubChem BioAssay.
This excerpt belongs to a sample that is enriched for hits.
HCT116 bCat-KO: beta-catenin-lacking colon tumor cell growth suppression. AID 818. 1.5% of 140,000 active. viability, % at 10 µM. HCT116 beta-catenin knockout viability, CellTiter-Glo, 60 h; hits give low values;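 active = viability at or under a set limit, the compound median less 4 SD, cut at about 6% in these data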;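 also: 0% = Hyamine 1622 control at 20 µM and 100% = untreated cell control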
HUVEC prolif 384: human endothelial cell proliferation inhibition; HUVEC proliferation, CellTiter-Glo luminescence, 72 h; hits give low values; viability, % at 10 µM (by protocol); 1.1% of 86,000 active; AID 648;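 active = viability at or below 30%; inactive = viability above 30%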;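 also: 100% = median luminescence of DMSO-only cell control wells on each plate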
H69AR growth 86K: growth inhibitors of human H69AR lung tumor cells; H69AR lung tumor viability, ATP luminescence, 72 h; hits give low values; viability, % at 10 µM; 6% of 85,000 active;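 active = viability at or below 40%; inactive = viability above 40%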;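 also: multidrug resistant small cell line overexpressing MRP-1 efflux transporter; 100% = mean luminescence of untreated control wells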
PTEN del growth: growth suppressors of cells with PTEN tumor suppressor deletion | HCT116 PTEN-null viability, CellTiter-Glo, 60 h; hits give low values | viability, % at 10 µM | AID 827 | 1.2% of 140,000 active;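 active = viability at or below a set limit, 4 SD under the median of all tested compounds, cut at about 3.7% in these data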;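 also: PTEN knockout HCT116 line with beta catenin targeted HCT116 as companion control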
Lung fibro prol: blocks proliferation of human lung fibroblasts; LL 47 human lung fibroblast viability, ATP luminescence; hits give low values; viability, % at 10 µM; 1.1% of 85,000 active;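 active = viability at or below 50% in the single dose screen; inactive = viability above 50%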;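 also: compound exposure lasted 72 h before the ATP readout; 100% = median luminescence of untreated cell-only wells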
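Test system: LL 47 human lung fibroblasts / Incubation: 72 h compound exposure at 37 °C after overnight plating / Technique: luminescent ATP detection, CellTiter-Glo / Compound dosing: 0.1% DMSO in all compound wells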
Pyk2 oligo antag: Pyk2 (human) oligomerization antagonism. 0.83% of 99,000 active. z-score (the deposit names both 25 µM and 10 µM). Q293 cells, Pyk2 FERM NanoBiT luminescence; hits give low values. Q14289. AID 1347419;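 active = Z-score of -3 or lower, scaled per plate to the spread of control and sample wells; inactive = z-score above -3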;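 also: negative z-score means lost luminescence so less FERM oligomerization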
Target sequence (Q14289 whole entry, looked up): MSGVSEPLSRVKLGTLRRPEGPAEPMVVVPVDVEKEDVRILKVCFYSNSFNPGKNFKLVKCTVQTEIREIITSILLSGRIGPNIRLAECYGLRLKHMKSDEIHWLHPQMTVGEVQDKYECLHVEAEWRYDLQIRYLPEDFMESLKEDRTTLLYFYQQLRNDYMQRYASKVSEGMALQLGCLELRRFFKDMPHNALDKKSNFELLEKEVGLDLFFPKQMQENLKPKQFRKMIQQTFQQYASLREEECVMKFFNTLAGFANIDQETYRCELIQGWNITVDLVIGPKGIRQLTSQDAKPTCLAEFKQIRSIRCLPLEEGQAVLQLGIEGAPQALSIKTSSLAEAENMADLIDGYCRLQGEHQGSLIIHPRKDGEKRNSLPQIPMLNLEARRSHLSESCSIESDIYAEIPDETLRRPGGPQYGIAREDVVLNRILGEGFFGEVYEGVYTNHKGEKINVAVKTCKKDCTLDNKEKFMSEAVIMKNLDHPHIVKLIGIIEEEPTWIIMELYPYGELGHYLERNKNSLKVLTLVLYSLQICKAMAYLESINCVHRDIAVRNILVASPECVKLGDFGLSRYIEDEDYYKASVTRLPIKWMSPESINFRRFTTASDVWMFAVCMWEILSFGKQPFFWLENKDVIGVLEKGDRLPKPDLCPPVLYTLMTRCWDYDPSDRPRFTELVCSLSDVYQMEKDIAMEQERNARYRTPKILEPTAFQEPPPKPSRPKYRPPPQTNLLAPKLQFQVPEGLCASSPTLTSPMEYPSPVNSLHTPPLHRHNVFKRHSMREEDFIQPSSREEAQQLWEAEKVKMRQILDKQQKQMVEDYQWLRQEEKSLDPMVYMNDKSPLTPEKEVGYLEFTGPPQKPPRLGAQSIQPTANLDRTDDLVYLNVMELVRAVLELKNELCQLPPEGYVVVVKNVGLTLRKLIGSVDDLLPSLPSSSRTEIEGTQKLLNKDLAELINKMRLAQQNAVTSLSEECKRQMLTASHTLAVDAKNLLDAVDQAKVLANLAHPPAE
Starred values were filed as active, the others as inactive.

How did CCCN(CCC)S(=O)(=O)c1ccc(C(=O)Nc2nnc(CSC)o2)cc1 do in these assays?
HCT116 bCat-KO: 36.4; HUVEC prolif 384: 61.1; H69AR growth 86K: 32.0*; PTEN del growth: 24.1; Lung fibro prol: 83.8; Pyk2 oligo antag: -2.1

Results for Cc1ccnc(SCC(=O)Nc2sc3c(c2C#N)CCCC3)n1 ?
HCT116 bCat-KO: 30.1; HUVEC prolif 384: 66.4; H69AR growth 86K: 89.7; PTEN del growth: 34.4; Lung fibro prol: 89.3; Pyk2 oligo antag: -1.16

How did O=C(Nc1ccccc1Oc1ccccc1)c1ccccc1F do in these assays?
HCT116 bCat-KO: 88.4; PTEN del growth: 100.3

Results for CCCNC(=O)c1ccc2c(c1)ncn2-c1ccccc1OC ?
HCT116 bCat-KO: 93.8; HUVEC prolif 384: 101.0; H69AR growth 86K: 80.2; PTEN del growth: 93.0; Lung fibro prol: 104.2; Pyk2 oligo antag: 0.79

Results for CCOC(=O)N1CCN(c2c(NCc3cccs3)c(=O)c2=O)CC1 ?
HCT116 bCat-KO: 42.6; HUVEC prolif 384: 70.4; H69AR growth 86K: 31.0*; PTEN del growth: 38.4; Lung fibro prol: 85.2

How did O=C1CN=C(Nc2ccccc2Cl)N1Cc1ccc2c(c1)OCO2 do in these assays?
HCT116 bCat-KO: 92.0; HUVEC prolif 384: 89.0; H69AR growth 86K: 102.9; PTEN del growth: 79.5; Lung fibro prol: 108.7; Pyk2 oligo antag: -1.34

What do the screens show for `CC(C)COC(=O)c1cc(=O)[nH]c2ccccc12`?
HCT116 bCat-KO: 111.4; HUVEC prolif 384: 99.5; H69AR growth 86K: 95.6; PTEN del growth: 88.8; Lung fibro prol: 92.7; Pyk2 oligo antag: -0.94

What do the screens show for `COc1ccc(C2c3c(oc4c(C)cc(C)cc4c3=O)C(=O)N2Cc2cccnc2)cc1OC` (configuration not stated)?
HUVEC prolif 384: 31.8; H69AR growth 86K: 52.2; Lung fibro prol: 83.3

What do the screens show for `Cc1oc2c(cc(NS(=O)(=O)c3cccs3)c3ccccc32)c1C(=O)OC(C)C`?
HCT116 bCat-KO: 77.9; HUVEC prolif 384: 75.8; H69AR growth 86K: 72.7; PTEN del growth: 80.2; Lung fibro prol: 91.1; Pyk2 oligo antag: -1.01

What do the screens show for `CCCCCCc1cc2cc(C(=O)Nc3ccccc3OC)c(=O)oc2cc1O`?
HCT116 bCat-KO: 61.6; PTEN del growth: 83.2

How did COC(=O)c1ccc(-c2nc3ccccc3o2)cc1 do in these assays?
HUVEC prolif 384: 93.8; H69AR growth 86K: 85.7; Lung fibro prol: 110.0

What do the screens show for `COc1ccc(C(C)C)cc1S(=O)(=O)n1ccnc1C`?
HCT116 bCat-KO: 92.8; PTEN del growth: 94.3

How did CCOC(=O)CC1C(=O)NCCN1S(=O)(=O)c1ccc(Cl)cc1Cl (configuration not stated) do in these assays?
HCT116 bCat-KO: 97.3; PTEN del growth: 88.8; Pyk2 oligo antag: 0.71

What do the screens show for `COc1ccc(CNCCC(c2ccc(OC(C)C)cc2)C(C)C)cc1OC` (configuration not stated)?
HCT116 bCat-KO: 1.2*; PTEN del growth: 1.3*; Pyk2 oligo antag: -0.05

How did Brc1ccccc1Cn1c(-c2cscn2)nc2ccccc21 do in these assays?
HCT116 bCat-KO: 63.2; HUVEC prolif 384: 106.7; H69AR growth 86K: 82.5; PTEN del growth: 67.1; Lung fibro prol: 90.2; Pyk2 oligo antag: -0.08

Results for CC1=NCC(C)c2c1[nH]c1ccccc21 (configuration not stated) ?
HCT116 bCat-KO: 100.5; PTEN del growth: 95.0; Pyk2 oligo antag: -0.39

Results for CCCCN(C)S(=O)(=O)c1ccc(C(=O)Nc2nnc(-c3cccs3)o2)cc1 ?
HCT116 bCat-KO: 15.1; HUVEC prolif 384: 5.1*; H69AR growth 86K: 34.9*; PTEN del growth: 13.3; Lung fibro prol: 66.0

What do the screens show for `Cc1ccccc1Nc1nc(N)nc(CN(C)Cc2ccccc2Cl)n1`?
HCT116 bCat-KO: 77.0; PTEN del growth: 70.9

How did C/C(=N\NC(=O)c1ccccc1O)C1C(=O)c2ccccc2C1=O do in these assays?
HCT116 bCat-KO: 4.0*; PTEN del growth: 5.3; Pyk2 oligo antag: -2.58

How did Cc1ccc(NS(=O)(=O)c2ccc3c(c2)c(=O)n(C)c(=O)n3C)cc1F do in these assays?
HCT116 bCat-KO: 50.4; HUVEC prolif 384: 59.9; H69AR growth 86K: 85.2; PTEN del growth: 62.4; Lung fibro prol: 83.3; Pyk2 oligo antag: -0.24

Results for O=C(CN1CCN(c2nc(-c3ccc(F)cc3)cs2)CC1)Nc1ccc2c(c1)OCO2 ?
HCT116 bCat-KO: 76.5; HUVEC prolif 384: 82.2; H69AR growth 86K: 40.0*; PTEN del growth: 86.7; Lung fibro prol: 90.1; Pyk2 oligo antag: 0.36

Results for CCc1ccc2[nH]c(=O)c(CN(Cc3ccc4c(c3)OCO4)Cc3nnnn3C3CCCC3)cc2c1 ?
HCT116 bCat-KO: 40.4; HUVEC prolif 384: 62.5; H69AR growth 86K: 4.8*; PTEN del growth: 26.9; Lung fibro prol: 88.9; Pyk2 oligo antag: -0.08

Results for Cc1ccc(S(=O)(=O)N2CCOCC2)cc1NC(=O)COC(=O)c1cc(=O)c2ccccc2o1 ?
HCT116 bCat-KO: 97.1; PTEN del growth: 96.7

What do the screens show for `Cc1ccc(Cl)c(OCC(=O)Nc2sc(C)c(C)c2C#N)c1`?
HCT116 bCat-KO: 76.9; PTEN del growth: 75.6

What do the screens show for `O=C(Cc1ccc(Cl)cc1)Nc1ccc(SC(F)F)cc1`?
HCT116 bCat-KO: 89.8; PTEN del growth: 88.3

Results for COc1cc(C)ccc1OCCCON1C(=O)CCC1=O ?
HCT116 bCat-KO: 92.7; HUVEC prolif 384: 97.8; H69AR growth 86K: 97.9; PTEN del growth: 97.8; Lung fibro prol: 93.2; Pyk2 oligo antag: -0.22

Results for COCCOC(=O)C1=C(C)NC(SCC(=O)NC(C)(C)C)=C(C#N)C1c1ccco1 (configuration not stated) ?
HCT116 bCat-KO: 73.4; HUVEC prolif 384: 85.5; H69AR growth 86K: 66.9; PTEN del growth: 66.1; Lung fibro prol: 101.1

Results for COc1ccc(C2N(C(=O)CN3CCOCC3)CCN2S(=O)(=O)c2ccccc2)cc1 (configuration not stated) ?
HCT116 bCat-KO: 81.1; HUVEC prolif 384: 87.2; H69AR growth 86K: 22.0*; PTEN del growth: 92.9; Pyk2 oligo antag: 0.75

How did CN1CCN(C2=Cc3ccc(Cl)cc3Sc3ccc(F)cc32)CC1 do in these assays?
HCT116 bCat-KO: 10.1; HUVEC prolif 384: 3.8*; H69AR growth 86K: 21.2*; PTEN del growth: 6.5; Lung fibro prol: 94.1; Pyk2 oligo antag: -0.2

Results for COCCCNC(=O)COc1ccc(S(=O)(=O)NCc2ccccc2)cc1Cl ?
HCT116 bCat-KO: 88.2; PTEN del growth: 81.5; Pyk2 oligo antag: 0.6

What do the screens show for `N=c1c(S(=O)(=O)c2ccccc2)cc2c(=O)n3ccccc3nc2n1Cc1ccco1`?
HCT116 bCat-KO: 6.6; HUVEC prolif 384: 87.4; H69AR growth 86K: 10.9*; PTEN del growth: 4.2; Lung fibro prol: 75.7; Pyk2 oligo antag: 0.7

Results for Cc1cccn2c(=O)c3cc(C(=O)N4c5ccccc5CC4C)n(C)c3nc12 (configuration not stated) ?
HCT116 bCat-KO: 63.4; HUVEC prolif 384: 77.4; H69AR growth 86K: 41.8; PTEN del growth: 45.0; Lung fibro prol: 83.1; Pyk2 oligo antag: -1.41

What do the screens show for `COC(=O)c1sc(N)c(C(=O)OC)c1COC(=O)c1c(C)noc1C`?
HCT116 bCat-KO: 24.0; HUVEC prolif 384: 66.6; H69AR growth 86K: 18.8*; PTEN del growth: 21.6; Lung fibro prol: 54.2; Pyk2 oligo antag: -0.8

How did O=C(/C=C/c1ccccc1)NC(=S)NNC(=O)c1ccco1 do in these assays?
HCT116 bCat-KO: 39.5; HUVEC prolif 384: 77.4; H69AR growth 86K: 24.9*; PTEN del growth: 42.6; Lung fibro prol: 77.7; Pyk2 oligo antag: -0.03

What do the screens show for `COC(=O)c1ccc(-c2ncc(-c3cccc4ccccc34)o2)cc1`?
HCT116 bCat-KO: 104.7; HUVEC prolif 384: 111.2; H69AR growth 86K: 35.8*; PTEN del growth: 101.0; Lung fibro prol: 108.7; Pyk2 oligo antag: 1.2

How did CC(=O)NNC(=O)C(O)(c1ccccc1)c1ccccc1 do in these assays?
HCT116 bCat-KO: 108.8; PTEN del growth: 96.3; Pyk2 oligo antag: 0.38
